For three compounds, IC50 and MIC results are on record in ChEMBL document CHEMBL1151987, “Glionitrin A, an antibiotic-antitumor metabolite derived from competitive interaction between abandoned mine microbes” (J Nat Prod, 2009).

In one test the test system is MCF7. Nature of the test: Cytotoxicity against human MCF7 cells. Type of test: functional, cell-based. The method in brief:
(§1)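 Cell proliferation inhibition measured by MTT assay; the value is reported as IC50 in µM.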

The subject of another test is AGS. Nature of the test: Cytotoxicity against human AGS cells. Type of test: functional, cell-based. The method, boiled down:
as §1

A further test relates to HepG2. Nature of the test: Cytotoxicity against human HepG2 cells. Type of test: functional, cell-based. The method, boiled down:
as §1

The next test deals with DU-145. The test is described as follows: Cytotoxicity against human DU145 cells. Type of test: functional, cell-based. The method in brief:
as §1

A further test deals with Proteus vulgaris. The test is described as follows: Antibacterial activity against Proteus vulgaris ATCC 3851. Type of test: functional.
Test [1] has as its system Staphylococcus aureus. The test is described as follows: Antibacterial activity against methicillin-resistant Staphylococcus aureus ATCC 700788. Type of test: functional.
The test system of the next test is Trichophyton rubrum. The test is described as follows: Antifungal activity against Trichophyton rubrum IFO 9185. Type of test: functional.
The test system of test [2] is Salmonella enterica subsp. enterica. Nature of the test: Antibacterial activity against Salmonella Typhimurium ATCC 14028. Type of test: functional, Salmonella enterica subsp. enterica serovar Typhimurium.
The subject of the next test is Micrococcus luteus. Nature of the test: Antibacterial activity against Micrococcus luteus IFC 12708. Type of test: functional.
Test [3] has as its system Staphylococcus aureus. Nature of the test: Antibacterial activity against methicillin-resistant Staphylococcus aureus ATCC 43300. Type of test: functional.
Another test has as its system HCT-116. Nature of the test: Cytotoxicity against human HCT116 cells. Type of test: functional, cell-based. The method in brief:
as §1

A further test relates to Aspergillus fumigatus. Nature of the test: Antifungal activity against Aspergillus fumigatus HIC 6094. Type of test: functional.
The test system of another test is A549. The test is described as follows: Cytotoxicity against human A549 cells. Type of test: functional, cell-based. The method in brief:
as §1

A further test deals with Bacillus subtilis. The test is described as follows: Antibacterial activity against Bacillus subtilis ATCC 6633. Type of test: functional.
Test [4] concerns Staphylococcus aureus. Nature of the test: Antibacterial activity against methicillin-resistant Staphylococcus aureus ATCC 700787. Type of test: functional.

≈ marks a conversion by molar mass, not a printed value.

For the compound `CN1C(=O)[C@@]23Cc4ccc([N+](=O)[O-])cc4N2C(=O)[C@@]1(CO)SS3` [GLIONITRIN A], the IC50 in the test with MCF7 is 2000 nM; in the test on AGS, 450 nM; in the test on HepG2, 2300 nM; with DU-145, 240 nM; in the test on HCT-116, 820 nM; in the test on A549, 550 nM. Moreover, the MIC in the test on Proteus vulgaris was 3.13 µg/mL (≈ 8.86 µM); against Staphylococcus aureus [1], 0.78 µg/mL (≈ 2.21 µM); against Trichophyton rubrum, 12.5 µg/mL (≈ 35.4 µM); in test [2], 3.13 µg/mL (≈ 8.86 µM); in the test on Micrococcus luteus, 0.78 µg/mL (≈ 2.21 µM); against Staphylococcus aureus [3] it was 0.78 µg/mL (≈ 2.21 µM). In addition, the figures for the MIC in the test on Aspergillus fumigatus, with Bacillus subtilis and in the test with Staphylococcus aureus [4] were 12.5 µg/mL (≈ 35.4 µM), 6.25 µg/mL (≈ 17.7 µM) and 0.78 µg/mL (≈ 2.21 µM), respectively.
For the compound `CC1(C)S[C@@H]2[C@H](NC(=O)[C@H](N)c3ccccc3)C(=O)N2[C@H]1C(=O)O` [AMPICILLIN], the MIC with Proteus vulgaris is 1.56 µg/mL (≈ 4.46 µM); against Staphylococcus aureus [1], 25 µg/mL (≈ 71.5 µM); in test [2], 12.5 µg/mL (≈ 35.8 µM); against Micrococcus luteus, 0.78 µg/mL (≈ 2.23 µM); in the test with Staphylococcus aureus [3], 12.5 µg/mL (≈ 35.8 µM); in the test on Bacillus subtilis it was 3.13 µg/mL (≈ 8.96 µM). The MIC against Staphylococcus aureus [4] was 12.5 µg/mL (≈ 35.8 µM).
For `C[C@@H]1[C@H](O)[C@@H](C)/C=C/C=C/C=C/C=C/C=C/C=C/C=C/[C@H](O[C@@H]2O[C@H](C)[C@@H](O)[C@H](N)[C@@H]2O)C[C@@H]2O[C@](O)(C[C@@H](O)C[C@@H](O)[C@H](O)CC[C@@H](O)C[C@@H](O)CC(=O)O[C@H]1C)C[C@H](O)[C@H]2C(=O)O` [AMPHOTERICIN B], it took 1.56 µg/mL (≈ 1.69 µM) to inhibit growth in the test on Trichophyton rubrum (MIC).
